Measurements taken from ChEMBL document CHEMBL1157291, “Discovery of bacterial fatty acid synthase inhibitors from a Phoma species as antimicrobial agents using a new antisense-based strategy” (J Nat Prod, 2006).
In brackets after ≈: the same amount, converted by molar mass.

Columns and labels:
[1] = Inhibition of Staphylococcus aureus FAS2
In short: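 Partially purified S. aureus protein containing all FAS enzymes (1.26 µg) was preincubated 20 min at room temperature with serial dilutions of compound. Reactions were started with [2-14C]malonyl-CoA (4 µM final), run 90 min at 37 °C, stopped with perchloric acid, and read by scintillation in phospholipid-coated flash plates. IC50 was determined.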

Staphylococcus aureus [2] = experiment: Antimicrobial activity against Staphylococcus aureus MB2865 after 20 hrs; format: functional
In short: (§1)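 MIC determination: cells inoculated at 10^5 CFU/mL, incubated at 37 °C for 20 h with 2-fold serial dilutions of compound in growth medium; MIC taken as lowest concentration inhibiting growth.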

Staphylococcus aureus [3] = experiment: Antimicrobial activity against Staphylococcus aureus RN450 transfected with plasmid SI-1941 bearing antisense to FabF assessed as drug level at which a zone formation after 18 hrs; format: functional
In short: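 Agar two-plate differential sensitivity assay: S. aureus RN450 carrying fabF antisense plasmid, with a vector-only control strain. Overnight LB cultures with 34 µg/mL chloramphenicol at 37 °C were inoculated 1:1000 (of OD 3.0) into LB agar with 0.2% glucose and 15 µg/mL chloramphenicol, plus 50 mM xylose for the antisense strain only. Samples were added to wells and incubated 18 h at 37 °C. MDC is the lowest 2-fold dilution giving a zone in the sensitive strain with a 5 mm zone differential over the control strain.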

Enterococcus faecium = experiment: Antimicrobial activity against vancomycin-resistant Enterococcus faecium CL5791 after 20 hrs; format: functional; in short: as §1
Staphylococcus aureus [4] = experiment: Antimicrobial activity against methicillin-resistant Staphylococcus aureus COL after 20 hrs; format: functional; in short: as §1
Escherichia coli [5] = experiment: Antimicrobial activity against envA transfected Escherichia coli after 20 hrs; format: functional
In short: (§2)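 Broth MIC: cells at 10^5 CFU/mL were incubated at 37 °C for 20 h with 2-fold serial dilutions of compound in growth medium. The MIC was taken as the lowest concentration inhibiting growth.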

Enterococcus faecalis = experiment: Antimicrobial activity against vancomycin-sensitive Enterococcus faecalis CL8516 after 20 hrs; format: functional; in short: as §2
Escherichia coli [6] = experiment: Antimicrobial activity against wild type Escherichia coli after 20 hrs; format: functional; in short: as §2

| SMILES | IC50 [1] [µg/mL] | MIC (Staphylococcus aureus [2]) [µg/mL] | Activity (Staphylococcus aureus [3]) [µg/mL] | MIC (Enterococcus faecium) [µg/mL] | MIC (Staphylococcus aureus [4]) [µg/mL] | MIC (Escherichia coli [5]) [µg/mL] | MIC (Enterococcus faecalis) [µg/mL] | MIC (Escherichia coli [6]) [µg/mL] |
| --- | --- | --- | --- | --- | --- | --- | --- | --- |
| CCCC#CC#CC=C=CCCCCCCCC(=O)O [PHOMALLENIC ACID C] | 0.77 (≈ 2.83 µM) | 3.9 (≈ 14.3 µM) | 0.15 | > 100 | 3.9 (≈ 14.3 µM) | 12.5 (≈ 45.9 µM) | > 100 | > 100 |
| CCCC#CC#CC=C=CCCCCCCC(=O)O [PHOMALLENIC ACID B] | 3.4 (≈ 13.2 µM) | 7.8 (≈ 30.2 µM) | 0.31 | > 100 | 12.5 (≈ 48.4 µM) | 25 (≈ 96.8 µM) | > 100 | > 100 |
| C=C/C(C)=C/[C@@]1(C)SC(=O)C(C)=C1O [THIOLACTOMYCIN] | – | – | – | > 250 | 64 (≈ 304 µM) | > 250 | > 250 | > 250 |
| C/C=C/C/C=C/CCC(=O)[C@H]1O[C@H]1C(N)=O [CERULENIN] | 1.5 (≈ 6.72 µM) | 64 (≈ 287 µM) | 32 | – | – | – | – | – |
| CCC(O)C#CC#CC=C=CCCCCC(=O)O (configuration not stated) [PHOMALLENIC ACID A] | 22 (≈ 89.3 µM) | 250 (≈ 1010 µM) | 0.63 | > 250 | 250 (≈ 1010 µM) | 31.3 (≈ 127 µM) | > 250 | > 250 |
